# Assay results pooled from the literature.
# Target: Serine/threonine-protein kinase Chk1 (CHEK1, Homo sapiens, UniProt O14757)
# Action: inhibitor
SMILES,effect on,method,cell line,tested at,inhibition [%]
COc1cc2ncnc(Nc3ccc(Oc4ccccc4)cc3C)c2cc1OC,enzyme activity,,,1 µM,6
CCN1CCN(Cc2ccc(NC(=O)c3ccc(C)c(/C=C/c4cnc5[nH]ccc5c4OC)c3)cc2C(F)(F)F)CC1,target engagement in cells,chemoproteomics,A-375,50 nM,-118
CNc1cccc2cc(C(=O)Nc3ccc(C(=O)O)cc3)c(=O)[nH]c12,enzyme activity,,,10 µM,-1.6
CNC(=O)c1cc(Oc2ccc(NC(=O)Nc3ccc(Cl)c(C(F)(F)F)c3)cc2)ccn1,enzyme activity,,,10 µM,-27
CN(C)C1CCN(CC#Cc2nn(C3CCCC3)c3nc(NCc4ccccc4)ncc23)C1 (centres unmarked),enzyme activity,FRET,,1 µM,-5
CCOc1cc(-c2nncn2C)ccc1Nc1ncc2cc(C)nc(NCC(C)(C)C)c2n1,enzyme activity,FRET,,1 µM,< 15
CCN1CCN(Cc2ccc(NC(=O)c3ccc(C)c(Oc4ccnc5[nH]ccc45)c3)cc2C(F)(F)F)CC1,target engagement in cells,chemoproteomics,A-375,0.5 µM,-141
CS(=O)(=O)Nc1cccc(-c2csc(NC(=O)CSc3nc4nccnc4c(=O)n3CCc3ccccc3)n2)c1,enzyme activity,,,10 µM,-3
C=CC(=O)Nc1cc(Nc2nccc(Nc3cc(Cl)c(F)cc3C(C)(C)O)n2)c(OC)cc1N1CC[C@@H](N(C)C)C1,enzyme activity,,,1 µM,9
Cc1ccc(Nc2nccc(N(C)c3ccc4c(C)n(C)nc4c3)n2)cc1S(N)(=O)=O,enzyme activity,,,10 µM,-6
CCCS(=O)(=O)Nc1ccc(F)c(C(=O)c2c[nH]c3ncc(-c4ccc(Cl)cc4)cc23)c1F,enzyme activity,,,1 µM,< 10
COc1cccc2c(NCc3ccccc3)nc(-n3c(N)nc4ccccc43)nc12,target engagement in cells,chemoproteomics,,20 mM,-4.2
Cc1ncc([N+](=O)[O-])n1C(=NO)c1ccccc1C(F)(F)F,enzyme activity,,,10 µM,19.2
CNCc1ccc(-c2cc(-c3nc(-c4ccc(S(=O)(=O)C(C)C)cc4)cnc3N)on2)cc1,enzyme activity,,,0.4 µM,15
